Compound activity as filed in PubChem BioAssay.
PGC1a acetyl inh – modulators of PGC1a acetylation; U2OS PGC1a acetylation, AlphaScreen anti-acetyl-lysine; with virally co-expressed GCN5 acetyltransferase; inhibition, % at 15.6 µM; actives 0.17% (n = 350,000);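 active means every replicate shows inhibition of at least 40%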;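 further: 0% = neutral control wells and 100% = positive control wells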
MITF act – increases MITF-driven TRPM1 promoter luciferase signal. actives 0.75% (n = 300,000). SK-MEL-5 TRPM1-promoter luciferase, 24 h; % of positive control, neutral wells = 0. activation, % at 12.5 µM. AID 588334;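 active means mean activation of at least 80% with every replicate also reaching 80%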;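 further: 0% = neutral control wells and 100% = parthenolide positive control wells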
Cneo AK release – causes C. neoformans cell lysis; lysis activity, % at 15 µM; actives 0.2% (n = 360,000); adenylate kinase release luminescence, 4 h; normalised: neutral wells 0, clomiphene wells 100;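 active means mean lysis activity across replicates of at least 80%, whatever share of replicates individually reach that level; inactive means mean lysis activity below 80%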
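Assay system: Cryptococcus neoformans yeast cells / Dosing: single-point compound dose / Timing: 4 h at 37 °C static, read 1 h later / Measured by: luminescence of released adenylate kinase using an AK detection reagent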
Wnt bcat act – activators of Wnt/beta-catenin signaling; Wnt/beta-catenin reporter cell assay, activator, plate reader; AID 743398; actives 1.2% (n = 300,000); activation, % at 9.35 µM; in the data active means activation above about 30%, passing the limit was not always enough;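 further: 0% = neutral control wells and 100% = positive control wells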
Starred values were filed as active, the others as inactive; ? = inconclusive; . = no result given. This is a sample that favours compounds with a hit; in the whole collection about 1.5% have one here.

SMILES	PGC1a acetyl inh	MITF act	Cneo AK release	Wnt bcat act
O=C(COc1ccc2c(c1)CCC2)N1CCc2ccccc21	-12.2	.	-7.1	60.2*
CCCNC(=O)N1CC(=O)N2[C@H](C1)[C@H](c1ccc(-c3ccncc3)cc1)[C@@H]2CO	-7.9	.	.	.
O=C(c1cccc(F)c1)N1C[C@H]2[C@@H](c3ccccc31)[C@@H](CO)N2Cc1cocn1	0.9	.	99.8*	.
O=C1C=CCCN1S(=O)(=O)/C=C/c1ccccc1	58.7*	.	-4.7	.
c1ccc(COc2ccc(Nc3ncnc4nc[nH]c34)cc2)cc1	-9.7	82.1*	-4.5	1.4
CN(C)C(=O)c1ccc(-c2cc(C(F)(F)F)nn2C)s1	-10.3	.	-0.9	33.4*
COc1ccc(NC(=O)C2Cc3ccccc3O/C2=N\O)cc1 (configuration not stated)	9.1	86.1*	-3.5	9.8
C[C@@H]1CN([C@H](C)CO)C(=O)Cc2cc(NS(=O)(=O)c3ccc(Cl)cc3)ccc2O[C@H]1CN(C)Cc1ccc(C(=O)O)cc1	13.9	.	.	.
Cc1noc(C)c1NC(=O)N(C)C[C@@H]1Oc2ccc(NS(C)(=O)=O)cc2C(=O)N([C@H](C)CO)C[C@H]1C	-2.9	.	0.2	.
COC(=O)c1cc2c(s1)-c1ccc(OC)cc1CC2	.	54.1	.	67.0*
CN(C)c1ccc(/C=N/NC(=O)c2ccn(C)n2)cc1	.	44.0	.	34.0*
C=C(C)c1sc(-c2ccccc2)nc1C	.	.	.	-2.9
CN1C[C@@H]2[C@H](c3ccccc31)[C@@H](CO)N2C(=O)C1CCCC1	-5.1	.	-2.2	.
CCC1CCc2sc(C(=O)NCC3CCCO3)cc2C1 (configuration not stated)	-2.2	76.4	-2.3	55.5*
Cc1ccccc1S(=O)(=O)N1CC(=O)N2[C@@H](CO)[C@H](c3ccc(C#CCC4CCCC4)cc3)[C@@H]2C1	-2.6	.	.	.
CS(=O)(=O)Nc1ccc2c(c1)[C@H]1C[C@@H](CC(=O)NCc3ccccc3)O[C@H](CO)[C@H]1O2	6.8	.	56.1	.
CC(=O)CC1(O)C(=O)N(Cc2ccccc2)c2ccccc21 (configuration not stated)	1.8	13.3	-1.5	43.2*
O=C(Cc1ccncc1)Nc1ccc2c(c1)[C@H]1C[C@H](CC(=O)N3CCCCC3)O[C@@H](CO)[C@H]1O2	21.4	.	13.4	.
Nc1nc(OCc2ccccc2)c2[nH]cnc2n1	-13.1	-17.3	-0.3	3.0
CCc1ccc(-c2cn3c(n2)SCC3)cc1	-2.6	63.6	-4.9	13.8
CC(=O)c1sc2nsc(SCCN3CCOCC3)c2c1N	2.5	.	3.0	2.2
Brc1ccc(/C=N/Nc2ccccc2)cc1	.	84.1*	.	11.2
Cc1occc1C(=O)Nc1ccc2c(c1)OCO2	3.5	78.9	-3.7	.
COc1ccc(NC(=O)Nc2ccc3c(c2)C(=O)N([C@H](C)CO)C[C@H](C)[C@H](CN(C)S(=O)(=O)c2cn(C)cn2)O3)cc1	-7.9	.	-3.3	.
CNC[C@@H]1OCCCC[C@H](C)Oc2ccc(NC(=O)Nc3ccc(F)cc3)cc2C(=O)N([C@H](C)CO)C[C@@H]1C	8.6	.	0.0	.
SMILES	PGC1a acetyl inh	MITF act	Cneo AK release	Wnt bcat act
CCn1cnc2cc(NC(=O)c3cccs3)ccc21	-8.2	95.2*	-7.7	14.7
CC(C)(C)C1CCc2c(sc3c2C(=O)NC(c2ccco2)N3)C1 (configuration not stated)	-5.0	95.5*	-3.6	0.6
COc1ccc(NC(=O)/C(Cl)=C(/Cl)S(=O)Cc2ccc(Cl)cc2)cn1 (configuration not stated)	100.2*	-93.2	.	-10.1
O=C(C[C@H]1CC[C@H]2[C@@H](COC[C@@H](O)CN2CC2CC2)O1)NCc1ccc(Cl)cc1	-1.9	.	55.7	.
O=C(Nc1cccc2[nH]ncc12)c1ccc(F)cc1	?	96.2*	-0.4	-4.0
CCCC(=O)N1CC2(CCN(C)CC2)c2c(n(C)c3cc(OC)ccc23)[C@@H]1CO	-5.2	.	.	.
CCC(=O)Nc1ccc2c(c1)OC[C@H](C)N(C(=O)c1ccc(F)cc1)C[C@@H](C)[C@@H](OC)CN(C)C2=O	1.4	.	92.0*	.
COc1ccc(NC(=O)/C(Cl)=C(/Cl)S(=O)(=O)Cc2ccccc2)cn1	64.4*	-94.0	-2.9	.
COCC1CCN(C(=O)c2cc(COc3ccc4c(c3)CCCC4)on2)C1 (configuration not stated)	.	0.7	10.6	-0.7
O=C(N/N=C/c1ccc2c(c1)OCO2)c1ccc2c(c1)OCCO2	.	43.7	.	16.8
O=C(N[C@@H]1CC[C@@H](CC(=O)N2CCc3ccccc3C2)O[C@H]1CO)C1CCOCC1	-7.6	.	-2.7	.
Brc1ccccc1OCCCn1cnc2ccccc21	-1.6	91.7*	0.4	26.1
CCOC(=O)c1cnn2c(C)cc(-c3ccc(F)cc3)nc12	2.4	90.6*	-3.1	.
c1ccc(-c2cnnc(N3CCCCC3)n2)cc1	-2.0	85.8*	-0.2	20.4
CC(=O)Nc1ccc(-c2nc3c(C)cccc3[nH]2)cc1	2.3	.	-1.4	47.7*
